Test results from paper PMC8521395 (Journal of Antimicrobial Chemotherapy, 2021).

Columns and labels:
Assay type in all cases: cell-based, Escherichia coli
MG1655 = assay: MIC determination by broth microdilution; conditions: MG1655, non-cation-adjusted Mueller-Hinton broth (MHB-I), low-binding plastic, 37°C, 18 h, turbidity OD595
NrdA protein = assay: Western-blot analysis of NrdA protein level; conditions: 8 μM PNA-peptide, 3 h, AB medium, WT cells, band intensity relative to WT
E. coli = assay: MIC of chloramphenicol and nalidixic acid in AB medium; conditions: printed as the concentration equal to 10×MIC
Strain SMR14350 = assay: In vivo double-stranded DNA break visualization; conditions: ciprofloxacin 0.0125 mg/L, 4 h, AB medium, mean±SD of three determinations
Outline: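 E. coli Gam-GFP reporter strain SMR14350 grown exponentially at 37°C in AB minimal medium (10 mg/L thiamine, 0.2% glucose, 0.5% casamino acids), diluted to OD450 0.05. PNA-peptide test compound (8 μM) or ciprofloxacin (0.0125 mg/L) added with anhydrotetracycline (10 mg/L) to induce Gam-GFP, for 4 h. Foci scored by fluorescence microscopy in three independent experiments (2553–3860 cells per condition).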

WT E. coli cells = assay: Macromolecular synthesis; conditions: nalidixic acid 40 mg/L (10×MIC), AB medium without casamino acids, single experiment
[1] = test system: WT carrying pCC:nrdAByfaE; assay: Time-kill assay, WT carrying pCC:nrdAByfaE; conditions: 50 μM HU, 5 h, MHB-I

H-(KFF)3K-eg1-ATTGAT TGC G -NH2 [PNA5866]
MIC (MG1655): 16 µM | decrease of cellular NrdA protein level (NrdA protein): did not inhibit NrdA protein levels

O=C(N[C@H](CO)[C@H](O)c1ccc([N+](=O)[O-])cc1)C(Cl)Cl [chloramphenicol]
10×MIC (E. coli): 80 µg/mL

O=C(O)c1cn(C2CC2)c2cc(N3CCNCC3)c(F)cc2c1=O [ciprofloxacin]
percentage of cells with Gam-GFP foci (Strain SMR14350): 51.9 ± 6.9%

CCn1cc(C(=O)O)c(=O)c2ccc(C)nc21 [nalidixic acid]
DNA synthesis (DNA replication) (WT E. coli cells): faster cessation of DNA replication | 10×MIC (E. coli): 40 µg/mL

NC(=O)NO [HU, hydroxyurea]
reduction in cfu/mL, HU alone [1]: < 1 log
